Reference: ChEMBL document CHEMBL4627381, “Licochalcone A Selectively Resensitizes ABCG2-Overexpressing Multidrug-Resistant Cancer Cells to Chemotherapeutic Drugs” (J Nat Prod, 2020)

Assays:
NCI-H460 [1] = test: Effect on mitoxantrone-induced cytotoxicity against human H460 cells assessed as change in mitoxantrone IC50 at 3 uM after 72 hrs by MTT assay relative to mitoxantrone IC50; type: functional
How it was run: (§1)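 Parental S1 colon and H460 lung cancer cells were exposed for 72 h to a mitoxantrone or topotecan concentration series, with or without modulator at 0.5–3.0 μM, and read by MTT. Fold-reversal is IC50 without modulator divided by IC50 with modulator, taken from dose-response curves of three independent experiments.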

HEK293 [2] = test: Effect on mitoxantrone-induced cytotoxicity against HEK293 cells assessed as fold change in mitoxantrone IC50 at 3 uM after 72 hrs by CCK8 assay relative to mitoxantrone IC50; type: cell-based; conditions: human, hek293, 72 h
How it was run: (§2)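 Reversal assay in parental pcDNA-HEK293 and transfected HEK293 lines (ABCB1 for colchicine, ABCC1 for etoposide, ABCG2 for mitoxantrone/topotecan). Substrate drug series was given with or without nontoxic modulator (0.5, 1.0, 2.0 or 3.0 μM) for 72 h, with a CCK-8 read-out. Fold-reversal is substrate IC50 without modulator divided by IC50 with modulator. Three independent experiments.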

[3] = biological target: T1, Broad substrate specificity ATP-binding cassette transporter ABCG2 (Homo sapiens, UniProt Q9UNQ0); test: Reversal of ABCG2 (unknown origin)-mediated multidrug resistance in human S1-M1-80 cells assessed as fold-change in topotecan IC50 at 3 uM after 72 hrs by MTT assay relative to topotecan IC50; type: cell-based; conditions: s1-m1-80, 72 h
T1 sequence (Q9UNQ0 whole entry): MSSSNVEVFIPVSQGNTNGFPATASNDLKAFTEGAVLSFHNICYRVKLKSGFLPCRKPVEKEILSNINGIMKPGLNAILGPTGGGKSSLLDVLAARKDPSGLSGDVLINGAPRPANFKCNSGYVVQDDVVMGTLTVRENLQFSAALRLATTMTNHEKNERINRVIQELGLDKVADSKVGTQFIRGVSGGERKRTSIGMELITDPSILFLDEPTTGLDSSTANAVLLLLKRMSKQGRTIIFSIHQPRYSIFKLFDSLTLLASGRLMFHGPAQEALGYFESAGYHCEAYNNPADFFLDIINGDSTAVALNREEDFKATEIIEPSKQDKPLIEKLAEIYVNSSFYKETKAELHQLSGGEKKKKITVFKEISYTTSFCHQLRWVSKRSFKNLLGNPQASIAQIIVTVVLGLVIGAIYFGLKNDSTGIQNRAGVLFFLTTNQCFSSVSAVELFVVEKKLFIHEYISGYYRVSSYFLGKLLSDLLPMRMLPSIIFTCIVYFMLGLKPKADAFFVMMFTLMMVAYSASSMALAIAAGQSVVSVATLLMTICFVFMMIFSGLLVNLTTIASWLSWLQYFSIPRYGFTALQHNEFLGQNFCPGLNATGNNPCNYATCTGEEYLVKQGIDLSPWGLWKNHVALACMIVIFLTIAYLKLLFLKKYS
How it was run: (§3)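 MTT readout in S1-M1-80 colon cancer cells (mitoxantrone-selected, held in 80 μM mitoxantrone, then drug-free 7 days before assay). Cells were seeded at 5000/well for 24 h, then given increasing mitoxantrone or topotecan with DMSO or non-toxic modulator for 72 h at 37 °C. IC50 came from fitted dose-response curves (at least three independent experiments). Fold-reversal = IC50 without modulator ÷ IC50 with modulator.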

[4] = biological target: Multidrug resistance-associated protein 1 (Homo sapiens, UniProt P33527); test: Reversal of human ABCC1-mediated multidrug resistance in HEK293/MRP1 cells assessed as fold-change in etoposide IC50 at 0.5 uM after 72 hrs by CCK8 relative to etoposide IC50; type: cell-based
How it was run: (§4)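 Cells were seeded at 5000/well for 24 h, then given colchicine, etoposide, mitoxantrone or topotecan ± non-toxic modulator (0.5–3.0 μM) for 72 h, with DMSO up to 0.5%. IC50 came from fitted curves (mean ± SD, three experiments). Fold-reversal = IC50 without modulator ÷ IC50 with modulator.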

S1 [5] = test: Induction of apoptosis in human S1 cells assessed as early apoptotic cells at 10 uM incubated for 48 hrs by annexin V/propidium iodide staining based flow cytometry (reference value: 2%); type: functional
How it was run: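 S1 cells were exposed for 48 h to DMSO, 10 μM compound, 5 μM topotecan, or 5 μM topotecan plus 10 μM compound. They were then stained with 1.25 μg/mL annexin V–FITC and 0.1 mg/mL PI for 15 min at room temperature. 10000 cells per sample were analysed by flow cytometry; three independent experiments.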

[6] = biological target: ATP-dependent translocase ABCB1 (Homo sapiens, UniProt P08183); test: Reversal of human ABCB1-mediated multidrug resistance in HEK293/MDR19 cells assessed as fold change in colchicine IC50 at 0.5 uM after 72 hrs by CCK8 relative to colchicine IC50; type: cell-based; how it was run: as §4
S1-M1-80 = test: Induction of apoptosis in human S1-M1-80 cells harboring ABCG2 (unknown origin) assessed as late apoptotic cells at 10 uM incubated for 48 hrs by annexin V/propidium iodide staining based flow cytometry (reference value: 2.9%); type: functional
HEK293 [7] = test: Induction of Calcein-AM accumulation in HEK293 cells at 20 uM incubated for 10 mins by FACScan flow cytometry; type: cell-based; conditions: human, hek293, 10 min
How it was run: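 Parental HEK293 cells (3 × 10^5) were resuspended in IMDM with 5% FCS and given calcein-AM with or without 20 μM modulator for 10 min. Intracellular calcein (ex 485/em 535 nm) was measured by flow cytometry; at least three independent experiments.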

HEK293 [8] = test: Effect on mitoxantrone-induced cytotoxicity against HEK293 cells assessed as fold change in mitoxantrone IC50 at 0.5 uM after 72 hrs by CCK8 assay relative to mitoxantrone IC50; type: cell-based; conditions: human, hek293, 72 h; how it was run: as §2
[9] = biological target: T1, Broad substrate specificity ATP-binding cassette transporter ABCG2; test: Reversal of ABCG2 (unknown origin)-mediated multidrug resistance in human S1-M1-80 cells assessed as fold-change in mitoxantrone IC50 at 3 uM after 72 hrs by MTT assay relative to mitoxantrone IC50; type: cell-based; conditions: s1-m1-80, 72 h; how it was run: as §3
NCI-H460 [10] = test: Effect on mitoxantrone-induced cytotoxicity against human H460 cells assessed as fold change in mitoxantrone IC50 at 0.5 uM after 72 hrs by MTT assay relative to mitoxantrone IC50; type: functional; how it was run: as §1
[11] = biological target: T1, Broad substrate specificity ATP-binding cassette transporter ABCG2; test: Reversal of ABCG2 (unknown origin)-mediated multidrug resistance in human H460-MX20 cells assessed as fold change in topotecan IC50 at 1 uM after 72 hrs by MTT assay relative to topotecan IC50; type: cell-based
How it was run: (§5)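 Cells held drug-free 7 days, seeded at 5000 per well for 24 h, then exposed 72 h to mitoxantrone or topotecan dilutions with DMSO (≤0.5%), LCA 0.5–3.0 μM, or Ko143 1.0 μM. Viability was read by MTT. IC50 came from fitted dose-response curves of three independent experiments. Fold-reversal = IC50 without modulator divided by IC50 with modulator.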

S1 [12] = test: Effect on mitoxantrone-induced cytotoxicity against human S1 cells assessed as fold change in mitoxantrone IC50 at 3 uM after 72 hrs by MTT assay relative to mitoxantrone IC50; type: functional; how it was run: as §1
[13] = biological target: T1, Broad substrate specificity ATP-binding cassette transporter ABCG2; test: Reversal of ABCG2 (unknown origin)-mediated multidrug resistance in human H460-MX20 cells assessed as fold change in topotecan IC50 at 2 uM after 72 hrs by MTT assay relative to topotecan IC50; type: cell-based; how it was run: as §5

Chain of Multidrug resistance-associated protein 1 (P33527 whole entry): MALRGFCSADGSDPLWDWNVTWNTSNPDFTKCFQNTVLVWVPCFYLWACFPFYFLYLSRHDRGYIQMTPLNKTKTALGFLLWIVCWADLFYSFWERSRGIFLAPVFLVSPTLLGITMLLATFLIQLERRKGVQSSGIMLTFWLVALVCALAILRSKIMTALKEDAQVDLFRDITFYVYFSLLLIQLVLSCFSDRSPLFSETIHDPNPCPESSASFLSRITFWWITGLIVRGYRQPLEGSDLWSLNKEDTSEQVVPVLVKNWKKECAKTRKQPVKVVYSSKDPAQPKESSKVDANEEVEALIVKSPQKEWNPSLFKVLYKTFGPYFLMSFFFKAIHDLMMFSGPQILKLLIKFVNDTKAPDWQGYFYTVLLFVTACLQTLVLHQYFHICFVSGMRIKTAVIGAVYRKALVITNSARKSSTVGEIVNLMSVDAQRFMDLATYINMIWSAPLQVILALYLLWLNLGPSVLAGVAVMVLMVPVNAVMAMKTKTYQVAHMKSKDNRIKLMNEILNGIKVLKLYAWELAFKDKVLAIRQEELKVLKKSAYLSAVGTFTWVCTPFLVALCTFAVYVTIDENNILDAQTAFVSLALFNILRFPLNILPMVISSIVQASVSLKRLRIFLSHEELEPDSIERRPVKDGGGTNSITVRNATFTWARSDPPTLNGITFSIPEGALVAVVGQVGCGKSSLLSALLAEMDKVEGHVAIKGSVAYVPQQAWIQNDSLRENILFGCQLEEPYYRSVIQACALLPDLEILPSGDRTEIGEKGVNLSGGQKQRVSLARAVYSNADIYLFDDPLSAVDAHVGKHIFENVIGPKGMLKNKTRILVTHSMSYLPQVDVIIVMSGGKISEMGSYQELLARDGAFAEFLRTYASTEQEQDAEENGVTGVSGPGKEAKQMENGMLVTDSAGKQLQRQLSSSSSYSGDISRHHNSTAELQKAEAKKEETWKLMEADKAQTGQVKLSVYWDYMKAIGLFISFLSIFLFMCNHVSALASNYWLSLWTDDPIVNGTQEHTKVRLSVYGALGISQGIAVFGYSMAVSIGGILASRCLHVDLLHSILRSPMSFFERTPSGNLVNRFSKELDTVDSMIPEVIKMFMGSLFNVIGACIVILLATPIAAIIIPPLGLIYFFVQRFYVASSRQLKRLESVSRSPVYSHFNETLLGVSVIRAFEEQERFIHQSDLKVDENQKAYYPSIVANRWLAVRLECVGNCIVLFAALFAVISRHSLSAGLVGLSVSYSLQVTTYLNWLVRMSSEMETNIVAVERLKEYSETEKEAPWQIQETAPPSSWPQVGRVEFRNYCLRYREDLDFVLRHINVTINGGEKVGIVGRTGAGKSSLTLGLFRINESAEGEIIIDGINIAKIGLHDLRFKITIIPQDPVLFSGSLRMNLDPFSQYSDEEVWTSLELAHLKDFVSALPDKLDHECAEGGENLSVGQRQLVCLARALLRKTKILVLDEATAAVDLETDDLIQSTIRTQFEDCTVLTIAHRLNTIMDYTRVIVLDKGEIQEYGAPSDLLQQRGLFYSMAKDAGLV
Chain of ATP-dependent translocase ABCB1 (P08183 whole entry): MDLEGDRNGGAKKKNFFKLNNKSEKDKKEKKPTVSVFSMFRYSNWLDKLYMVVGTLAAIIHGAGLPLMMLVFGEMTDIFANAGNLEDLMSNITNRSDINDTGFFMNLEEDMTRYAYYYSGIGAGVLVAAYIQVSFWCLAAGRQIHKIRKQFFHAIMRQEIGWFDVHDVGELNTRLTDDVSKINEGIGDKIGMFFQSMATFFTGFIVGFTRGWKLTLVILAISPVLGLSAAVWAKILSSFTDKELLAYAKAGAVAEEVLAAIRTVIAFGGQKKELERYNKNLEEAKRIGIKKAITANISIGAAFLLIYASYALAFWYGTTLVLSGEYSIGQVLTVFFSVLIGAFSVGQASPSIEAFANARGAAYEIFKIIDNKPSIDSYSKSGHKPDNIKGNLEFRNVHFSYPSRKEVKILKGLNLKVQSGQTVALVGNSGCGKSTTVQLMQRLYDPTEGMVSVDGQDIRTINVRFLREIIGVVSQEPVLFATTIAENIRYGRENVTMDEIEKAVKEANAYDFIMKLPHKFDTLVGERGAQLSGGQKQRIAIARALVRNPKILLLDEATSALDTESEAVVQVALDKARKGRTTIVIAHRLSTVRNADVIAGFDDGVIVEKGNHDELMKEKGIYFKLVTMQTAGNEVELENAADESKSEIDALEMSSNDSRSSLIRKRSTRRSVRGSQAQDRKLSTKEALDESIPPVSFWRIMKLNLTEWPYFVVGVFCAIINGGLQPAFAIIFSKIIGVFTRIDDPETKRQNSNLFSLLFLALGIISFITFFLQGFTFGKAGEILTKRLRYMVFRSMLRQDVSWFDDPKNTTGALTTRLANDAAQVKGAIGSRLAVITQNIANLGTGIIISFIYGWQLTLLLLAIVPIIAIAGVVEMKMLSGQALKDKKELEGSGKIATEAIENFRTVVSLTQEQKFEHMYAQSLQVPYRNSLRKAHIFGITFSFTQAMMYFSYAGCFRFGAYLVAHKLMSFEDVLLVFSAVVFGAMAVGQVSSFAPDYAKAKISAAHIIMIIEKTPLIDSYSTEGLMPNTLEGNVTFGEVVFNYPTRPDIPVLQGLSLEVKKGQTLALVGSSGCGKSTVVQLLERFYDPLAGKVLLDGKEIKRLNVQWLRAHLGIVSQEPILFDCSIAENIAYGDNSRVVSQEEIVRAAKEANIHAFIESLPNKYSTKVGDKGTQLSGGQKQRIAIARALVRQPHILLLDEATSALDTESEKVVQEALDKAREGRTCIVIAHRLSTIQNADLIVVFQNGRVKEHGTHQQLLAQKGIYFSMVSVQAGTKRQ

## C=CC(C)(C)c1cc(/C=C/C(=O)c2ccc(O)cc2)c(OC)cc1O [LICOAGROCHACONE A]
NCI-H460 [1]
  fold change (FC): 1.1
HEK293 [2]
  fold change (FC): 1
[3]
  fold change (FC): 32.7
[4]
  fold change (FC): 1.2
S1 [5]
  Activity: 1.7%
[6]
  fold change (FC): 1
S1-M1-80
  Activity: 2.9%
HEK293 [7]
  Activity: Non-Toxic
HEK293 [8]
  fold change (FC): 0.9
[9]
  fold change (FC): 48.1
NCI-H460 [10]
  fold change (FC): 0.8
[11]
  fold change (FC): 9.2
S1 [12]
  fold change (FC): 1
[13]
  fold change (FC): 8.9
